Laboratory results as given in ChEMBL document CHEMBL4257465, “Strigolactones: a plant phytohormone as novel anti-inflammatory agents” (Medchemcomm, 2018).
Calls of active or inactive are those of the source. The calls are words filed in the database; no cut-off is given here.

Experiments:
RAW264.7 [1] = experiment: Antiinflammatory activity in LPS-induced mouse RAW264.7 cells assessed as IL-6 levels at 10 uM pretreated for 2 hrs followed by LPS stimulation and measured after 24 hrs by ELISA (reference value: 1966.6 +/- 102.3 pg/ml); type: functional
Procedure, shortened: (§1)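 RAW264.7 murine macrophages (DMEM, 10% serum, 37 °C, 5% CO2) seeded at 5 × 10^5 cells per well, pretreated 2 h with compound at 10, 5, 2.5 or 1.25 μM (DMSO 0.1% v/v), then LPS (E. coli 0127:B8) 100 ng mL−1 added. Supernatant TNF-α or IL-6 read by mouse ELISA kit after 6, 12 and 24 h. Mean ± SD, n = 3, three independent experiments.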

RAW264.7 [2] = experiment: Antiinflammatory activity in LPS-induced mouse RAW264.7 cells assessed as IL-6 levels at 2.5 uM pretreated for 2 hrs followed by LPS stimulation and measured after 6 hrs by ELISA (reference value: 472.3 +/- 25.8 pg/ml); type: functional; procedure, shortened: as §1
RAW264.7 [3] = experiment: Antiinflammatory activity in LPS-induced mouse RAW264.7 cells assessed as TNFalpha levels at 5 uM pretreated for 2 hrs followed by LPS stimulation and measured after 12 hrs by ELISA (reference value: 5313.7 +/- 420.9 pg/ml); type: functional; procedure, shortened: as §1
Danio rerio = experiment: In-vivo antiinflammatory activity in 4 days post fertilized zebrafish larvae harboring coronilla-eGFP/Lyc-dsRed assessed as reduction in macrophage recruitment to wounded tail at 5 to 20 uM measured after 3 to 6 hrs by fluorescence microscopic analysis; type: functional, organism-based
Procedure, shortened: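 Double transgenic neutrophil/macrophage reporter larvae (Coronilla-eGFP/Lyc-dsRed), 4 dpf, tail-cut. […] Neutrophils and macrophages gathering at the wound imaged by fluorescence microscopy at 3 and 6 h. 6–8 larvae per group. Uncut larvae serve as blank, untreated cut larvae as control.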

RAW264.7 [4] = experiment: Antiinflammatory activity in LPS-induced mouse RAW264.7 cells assessed as TNFalpha levels at 5 uM pretreated for 2 hrs followed by LPS stimulation and measured after 6 hrs by ELISA (reference value: 4377.1 +/- 318.6 pg/ml); type: functional; procedure, shortened: as §1
[5] = target: MAP kinase p38 (Mus musculus) (UniProt P47811+O08911+Q9WUI1+Q9Z1B7); experiment: Inhibition of LPS-induced p38 MAPK phosphorylation in mouse RAW264.7 cells after 4 hrs by Western blot analysis; type: cell-based
Procedure, shortened: (§2)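 RAW264.7 cells at 2 × 10^6 per well given fresh medium with compound (10, 5, 2.5, 1.25 μM) plus LPS 500 ng mL−1 for 4 h. Lysed in IP buffer with 1 mM PMSF, protein by BCA. Run on 12.5% SDS-PAGE and blotted. Phospho and total ERK1/2 (Thr202/Tyr204), p38 (Thr180/Tyr182), IκBα (Ser32/36) and NF-κB p65 detected by ECL. Mean ± SD, n = 3.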

RAW264.7 [6] = experiment: Antiinflammatory activity in LPS-induced mouse RAW264.7 cells assessed as IL-6 levels at 2.5 uM pretreated for 2 hrs followed by LPS stimulation and measured after 24 hrs by ELISA (reference value: 1966.6 +/- 102.3 pg/ml); type: functional; procedure, shortened: as §1
[7] = target: T1, NF-kappa-B inhibitor alpha (Mus musculus) (UniProt Q9Z1E3); experiment: Inhibition of LPS-induced IkappaBalpha phosphorylation in mouse RAW264.7 cells after 4 hrs by Western blot analysis; type: cell-based; procedure, shortened: as §2
T1 sequence (whole entry): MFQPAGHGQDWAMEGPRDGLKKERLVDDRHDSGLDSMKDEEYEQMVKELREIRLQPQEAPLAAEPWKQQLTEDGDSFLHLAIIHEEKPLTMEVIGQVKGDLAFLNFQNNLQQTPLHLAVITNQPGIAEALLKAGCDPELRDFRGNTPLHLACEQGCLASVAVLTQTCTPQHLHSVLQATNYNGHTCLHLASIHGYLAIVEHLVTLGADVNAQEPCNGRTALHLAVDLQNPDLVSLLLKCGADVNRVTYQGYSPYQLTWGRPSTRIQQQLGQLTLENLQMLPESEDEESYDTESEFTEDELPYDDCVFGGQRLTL

RAW264.7 [8] = experiment: Antiinflammatory activity in LPS-induced mouse RAW264.7 cells assessed as IL-6 levels at 5 uM pretreated for 2 hrs followed by LPS stimulation and measured after 6 hrs by ELISA (reference value: 472.3 +/- 25.8 pg/ml); type: functional; procedure, shortened: as §1
RAW264.7 [9] = experiment: Antiinflammatory activity in LPS-induced mouse RAW264.7 cells assessed as TNFalpha levels at 10 uM pretreated for 2 hrs followed by LPS stimulation and measured after 24 hrs by ELISA (reference value: 9653.7 +/- 377.3 pg/ml); type: functional; procedure, shortened: as §1
RAW264.7 [10] = experiment: Antiinflammatory activity in LPS-induced mouse RAW264.7 cells assessed as IL-6 levels at 1.25 uM pretreated for 2 hrs followed by LPS stimulation and measured after 6 hrs by ELISA (reference value: 472.3 +/- 25.8 pg/ml); type: functional; procedure, shortened: as §1
RAW264.7 [11] = experiment: Antiinflammatory activity in LPS-induced mouse RAW264.7 cells assessed as IL-6 levels at 10 uM pretreated for 2 hrs followed by LPS stimulation and measured after 12 hrs by ELISA (reference value: 1394 +/- 62.6 pg/ml); type: functional; procedure, shortened: as §1
RAW264.7 [12] = experiment: Antiinflammatory activity in LPS-induced mouse RAW264.7 cells assessed as TNFalpha levels at 2.5 uM pretreated for 2 hrs followed by LPS stimulation and measured after 24 hrs by ELISA (reference value: 9653.7 +/- 377.3 pg/ml); type: functional; procedure, shortened: as §1
RAW264.7 [13] = experiment: Antiinflammatory activity in LPS-induced mouse RAW264.7 cells assessed as TNFalpha levels at 1.25 uM pretreated for 2 hrs followed by LPS stimulation and measured after 6 hrs by ELISA (reference value: 4377.1 +/- 318.6 pg/ml); type: functional; procedure, shortened: as §1
RAW264.7 [14] = experiment: Antiinflammatory activity in LPS-induced mouse RAW264.7 cells assessed as IL-6 levels at 10 uM pretreated for 2 hrs followed by LPS stimulation and measured after 6 hrs by ELISA (reference value: 472.3 +/- 25.8 pg/ml); type: functional; procedure, shortened: as §1
[15] = target: Mitogen-activated protein kinase 1 and 3 (ERK2 and ERK1) (Mus musculus) (UniProt P63085+Q63844); experiment: Inhibition of LPS-induced ERK1/2 phosphorylation in mouse RAW264.7 cells after 4 hrs by Western blot analysis; type: cell-based; procedure, shortened: as §2
RAW264.7 [16] = experiment: Antiinflammatory activity in LPS-induced mouse RAW264.7 cells assessed as IL-6 levels at 5 uM pretreated for 2 hrs followed by LPS stimulation and measured after 24 hrs by ELISA (reference value: 1966.6 +/- 102.3 pg/ml); type: functional; procedure, shortened: as §1
RAW264.7 [17] = experiment: Antiinflammatory activity in LPS-induced mouse RAW264.7 cells assessed as TNFalpha levels at 10 uM pretreated for 2 hrs followed by LPS stimulation and measured after 6 hrs by ELISA (reference value: 4377.1 +/- 318.6 pg/ml); type: functional; procedure, shortened: as §1
RAW264.7 [18] = experiment: Antiinflammatory activity in LPS-induced mouse RAW264.7 cells assessed as TNFalpha levels at 1.25 uM pretreated for 2 hrs followed by LPS stimulation and measured after 24 hrs by ELISA (reference value: 9653.7 +/- 377.3 pg/ml); type: functional; procedure, shortened: as §1

Mitogen-activated protein kinase 1 and 3 (ERK2 and ERK1) (Mus musculus), sequence (P63085 whole entry, looked up): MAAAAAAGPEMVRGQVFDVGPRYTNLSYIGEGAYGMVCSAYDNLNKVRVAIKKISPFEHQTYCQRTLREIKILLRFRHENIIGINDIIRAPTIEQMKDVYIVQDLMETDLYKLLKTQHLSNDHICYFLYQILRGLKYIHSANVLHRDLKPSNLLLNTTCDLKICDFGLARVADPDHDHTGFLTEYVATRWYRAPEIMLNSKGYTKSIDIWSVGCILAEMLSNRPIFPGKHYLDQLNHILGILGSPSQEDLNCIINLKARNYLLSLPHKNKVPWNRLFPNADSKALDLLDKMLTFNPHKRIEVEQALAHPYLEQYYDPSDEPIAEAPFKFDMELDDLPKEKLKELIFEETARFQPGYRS
Mitogen-activated protein kinase 1 and 3 (ERK2 and ERK1) (Mus musculus), sequence (Q63844 whole entry, looked up): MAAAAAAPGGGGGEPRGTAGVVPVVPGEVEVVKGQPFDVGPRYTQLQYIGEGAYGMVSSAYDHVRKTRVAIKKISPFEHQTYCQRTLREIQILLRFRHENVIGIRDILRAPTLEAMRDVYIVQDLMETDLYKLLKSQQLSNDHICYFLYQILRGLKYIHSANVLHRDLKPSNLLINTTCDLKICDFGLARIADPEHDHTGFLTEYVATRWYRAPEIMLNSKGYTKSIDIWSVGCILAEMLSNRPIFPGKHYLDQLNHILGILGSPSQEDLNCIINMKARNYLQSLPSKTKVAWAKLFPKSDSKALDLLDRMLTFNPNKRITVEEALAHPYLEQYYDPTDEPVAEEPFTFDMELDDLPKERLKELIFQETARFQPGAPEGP

CC1=C[C@@H](O/C=C2/C(=O)O[C@H]3c4ccccc4C[C@@H]23)OC1=O
Activity (RAW264.7 [1]): 1061.3 pg/mL | Activity (RAW264.7 [2]): 447.9 pg/mL | Activity (RAW264.7 [3]): 5079.1 pg/mL | Activity (Danio rerio): Active | Activity (RAW264.7 [4]): 4209.3 pg/mL | inhibition [5]: Dose-dependent effect | Activity (RAW264.7 [6]): 1787.6 pg/mL | inhibition [7]: Dose-dependent effect | Activity (RAW264.7 [8]): 410.3 pg/mL | Activity (RAW264.7 [9]): 8796.7 pg/mL | Activity (RAW264.7 [10]): 470.1 pg/mL | Activity (RAW264.7 [11]): 998.2 pg/mL | Activity (RAW264.7 [12]): 9444.5 pg/mL | Activity (RAW264.7 [13]): 4367.3 pg/mL | Activity (RAW264.7 [14]): 340.6 pg/mL | inhibition [15]: Dose-dependent effect | Activity (RAW264.7 [16]): 1561.1 pg/mL | Activity (RAW264.7 [17]): 3927.4 pg/mL | Activity (RAW264.7 [18]): 9582.9 pg/mL

CC1=C[C@H](O/C=C2/C(=O)O[C@@H]3c4ccccc4C[C@H]23)OC1=O
Activity (RAW264.7 [1]): 1002.2 pg/mL | Activity (RAW264.7 [2]): 433.6 pg/mL | Activity (RAW264.7 [3]): 5036.1 pg/mL | Activity (Danio rerio): Active | Activity (RAW264.7 [4]): 4140.7 pg/mL | inhibition [5]: Dose-dependent effect | Activity (RAW264.7 [6]): 1729.3 pg/mL | inhibition [7]: Dose-dependent effect | Activity (RAW264.7 [8]): 387.1 pg/mL | Activity (RAW264.7 [9]): 8660.7 pg/mL | Activity (RAW264.7 [10]): 461.2 pg/mL | Activity (RAW264.7 [11]): 869 pg/mL | Activity (RAW264.7 [12]): 9397.7 pg/mL | Activity (RAW264.7 [13]): 4388.3 pg/mL | Activity (RAW264.7 [14]): 302.3 pg/mL | inhibition [15]: Dose-dependent effect | Activity (RAW264.7 [16]): 1499.2 pg/mL | Activity (RAW264.7 [17]): 3862.3 pg/mL | Activity (RAW264.7 [18]): 9565.4 pg/mL
